Activity calls are given as the source filed them. No cut-off for these calls is given here.

In series [1] the test system is Rattus norvegicus. Nature of the series: Gastrointestinal toxicity in Wistar albino rat assessed as incidence of stomach ulceration at 0.029 mmol/kg, po followed by another two compound doses in second and third days measured on fourth day post dose by acute ulcerogenicity study. The format is organism-based. Conditions: in vivo. In short, it runs like this:
(§1)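 Adult Wistar rats of both sexes, 120–150 g, groups of 6, fasted 20 h; oral dose suspended in 1% Tween (vehicle group 1% Tween); fasted 2 h, fed 2 h, fasted 20 h; further doses on days 2 and 3. Scored: % incidence/10, mean ulcers per rat, mean severity score; ulcer index = sum of the three.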

Series [2] deals with Mus musculus. Nature of the series: Analgesic activity in Swiss albino mouse assessed as inhibition of acetic acid-induced writhing at 0.029 mmol/kg. po dosed 1 hr before acetic acid challenge and measured during 30 mins post acetic acid challenge. The format is functional. The method in brief:
(§2)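 Swiss albino mice of either sex, 18–22 g, six per group. Oral suspension at 0.029 mmol/kg given 1 h before 0.3 ml of 1% acetic acid i.p. Contractions counted for 30 min, starting 5 min after injection. % protection = (n − n')/n × 100 against control writhing. Potency% = % inhibition of test / % inhibition of indomethacin × 100. Mean ± SEM, ANOVA with post hoc test.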
On the technique in general: Writhing tests count abdominal constrictions after an irritant is injected.

For series [3], the system named is Rattus norvegicus. Kind of series: Antiinflammatory activity in Wistar albino rat assessed as inhibition of carrageenan-induced paw edema at 0.029 mmol/kg, po dosed 1 hr before carrageenan challenge measured 2 hrs post carrageenan-induced inflammation. In general terms: The carrageenan paw model is a standard test of acute inflammation.
Series [4] has as its system Rattus norvegicus. Nature of the series: Antiinflammatory activity in Wistar albino rat assessed as inhibition of carrageenan-induced paw edema at 4 mg/kg, po dosed 1 hr before carrageenan challenge measured after carrageenan-induced inflammation. The format is functional. The method in brief: (§3)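 Rat carrageenan paw oedema, six animals per group. Oral doses of 1, 2, 4 and 6 mg/kg in saline/Tween 80 given 1 h before 0.1 ml of 1% carrageenan s.c. into the right hind paw. Oedema measured as thickness increase over baseline. % inhibition = 100 × (1 − Vt/Vc). IC50 derived from the dose–response and reported in mg/kg and µmol/kg.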

The test system of series [5] is Rattus norvegicus. Kind of series: Gastrointestinal toxicity in Wistar albino rat assessed as stomach ulcer index at 0.029 mmol/kg, po followed by another two compound doses in second and third days measured on fourth day post dose by acute ulcerogenicity study. The format is organism-based. Conditions: in vivo. In short, it runs like this:
as §1

For series [6], the system named is Rattus norvegicus. Kind of series: Antiinflammatory activity in Wistar albino rat assessed as inhibition of carrageenan-induced paw edema at 6 mg/kg, po dosed 1 hr before carrageenan challenge measured after carrageenan-induced inflammation. Type of series: functional. The method in brief:
as §3

The subject of series [7] is Rattus norvegicus. Nature of the series: Antiinflammatory activity in Wistar albino rat assessed as inhibition of carrageenan-induced paw edema at 2 mg/kg, po dosed 1 hr before carrageenan challenge measured after carrageenan-induced inflammation. The format is functional. In short, it runs like this:
as §3

For another series, the species on record is Homo sapiens. Kind of series: Selectivity index, ratio of inhibition of COX1 to inhibition of COX2 by Cayman's COX activity assay. In short, it runs like this: (§4)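 COX peroxidase activity measured with a commercial COX activity assay kit (Kulmacz and Lands method), per manufacturer's instructions; % inhibition of COX-1 and COX-2 determined, selectivity expressed as ratio of COX-1 to COX-2 % inhibition.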

Series [8] concerns Rattus norvegicus. Kind of series: Antiinflammatory activity in Wistar albino rat assessed as inhibition of carrageenan-induced paw edema at 0.029 mmol/kg, po dosed 1 hr before carrageenan challenge measured 3 hrs post carrageenan-induced inflammation.
Series [9] can be described thus: Lipophilicity, log P of the compound. The format is physicochemical. Conditions: octanol/water.
Series [10] has as its system Rattus norvegicus. Kind of series: Antiinflammatory activity in Wistar albino rat assessed as inhibition of carrageenan-induced paw edema at 0.029 mmol/kg, po dosed 1 hr before carrageenan challenge measured 1 hr post carrageenan-induced inflammation. The format is functional. The method in brief: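 Wistar albino rats of both sexes, 120–150 g, six per group, food withdrawn the day before. Given orally 0.029 mmol/kg in saline with a few drops of Tween 80, by stomach tube, 1 h before subplantar s.c. carrageenan (0.1 ml of 1%) into the right hind paw. Paw thickness measured at 1, 2, 3 and 4 h against baseline. % inhibition = 100 × (1 − Vt/Vc).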

Series [11] relates to Rattus norvegicus. Nature of the series: Antiinflammatory activity in po dosed Wistar albino rat assessed as inhibition of carrageenan-induced paw edema dosed 1 hr before carrageenan challenge measured after carrageenan-induced inflammation. Type of series: functional, organism-based. In short, it runs like this:
as §3

Series [12] deals with Rattus norvegicus. Nature of the series: Gastrointestinal toxicity in Wistar albino rat assessed as incidence of stomach ulceration at 0.029 mmol/kg, po. As to conditions: in vivo. The format is organism-based. The method in brief: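 Rats given single oral dose suspended in saline with few drops Tween 80 (groups of 6); killed under deep ether anaesthesia 5 h after treatment; stomach opened along greater curvature and examined for lesions or bleeding; ulceration expressed as number of rats affected per group.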

The test system of series [13] is Mus musculus. Nature of the series: Analgesic activity in Swiss albino mouse assessed as inhibition of acetic acid-induced writhing at 0.029 mmol/kg. po dosed 1 hr before acetic acid challenge and measured during 30 mins post acetic acid challenge relative to indomethacin. Type of series: functional. As to conditions: read-out: INH. In short, it runs like this:
as §2

The test system of series [14] is Rattus norvegicus. Kind of series: Antiinflammatory activity in Wistar albino rat assessed as inhibition of carrageenan-induced paw edema at 0.029 mmol/kg, po dosed 1 hr before carrageenan challenge measured 4 hrs post carrageenan-induced inflammation.
Series [15] deals with Rattus norvegicus. Kind of series: Antiinflammatory activity in Wistar albino rat assessed as inhibition of carrageenan-induced paw edema at 1 mg/kg, po dosed 1 hr before carrageenan challenge measured after carrageenan-induced inflammation. The format is functional. The method in brief: as §3
Series [16] concerns the target Prostaglandin G/H synthase 1 (Homo sapiens) (UniProt P23219). Nature of the series: Inhibition of COX1 by Cayman's COX activity assay. The method in brief: as §4

Chain of Prostaglandin G/H synthase 1 (Homo sapiens) (P23219 whole entry): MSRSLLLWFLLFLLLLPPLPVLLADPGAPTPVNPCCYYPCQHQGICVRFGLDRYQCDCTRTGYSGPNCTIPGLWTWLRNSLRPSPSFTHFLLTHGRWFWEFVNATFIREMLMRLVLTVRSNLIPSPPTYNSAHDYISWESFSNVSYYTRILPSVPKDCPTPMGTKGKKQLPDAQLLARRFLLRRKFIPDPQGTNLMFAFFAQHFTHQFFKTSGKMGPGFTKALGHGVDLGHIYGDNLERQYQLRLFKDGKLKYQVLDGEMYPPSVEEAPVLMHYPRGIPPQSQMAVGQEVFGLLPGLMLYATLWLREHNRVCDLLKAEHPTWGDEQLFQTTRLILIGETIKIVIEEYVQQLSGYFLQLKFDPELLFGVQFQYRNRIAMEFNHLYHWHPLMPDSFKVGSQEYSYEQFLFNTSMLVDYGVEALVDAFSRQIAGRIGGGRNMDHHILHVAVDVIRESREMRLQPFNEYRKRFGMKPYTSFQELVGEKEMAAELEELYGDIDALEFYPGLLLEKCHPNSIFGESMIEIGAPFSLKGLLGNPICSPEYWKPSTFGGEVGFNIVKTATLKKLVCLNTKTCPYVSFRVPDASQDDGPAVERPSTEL

In the case of `Cc1cc(-c2ccccc2)nn1C(=O)c1nc2c(c(=O)[nH]1)C1CCCN1C(=O)N2c1ccccc1` (centres undefined), the Activity in the series with Rattus norvegicus [1] is reported as 6.66%; in the series with Rattus norvegicus [12] it was “Non-toxic”. In addition, the inhibition in vivo at 29 µmol/kg in the series on Mus musculus [2] came to 39.6%; in the series with Rattus norvegicus [3], 65%; with Rattus norvegicus [8], 59%; with Rattus norvegicus [10] it was 78%; in the series with Rattus norvegicus [14], 62%. Moreover, the inhibition in vivo at 4 mg/kg in the series on Rattus norvegicus [4] is 65%. For the same compound, in the series on Rattus norvegicus [5], the UI is on record as 10.94. In addition, in the series with Rattus norvegicus [6], the inhibition in vivo at 6 mg/kg stood at 60%. Also, in the series with Rattus norvegicus [7], the inhibition in vivo at 2 mg/kg is 45%. In addition, the Ratio in the series listed under Homo sapiens came to 1.02. In [9], this compound showed a logP of 3.7. Moreover, in the series on Rattus norvegicus [11], the IC50 was 8 µmol/kg. The writhing inhibition relative to indomethacin (potency %) at 29 µmol/kg in the series with Mus musculus [13] was found to be 59.8%. For the same compound, the inhibition in vivo at 1 mg/kg in the series on Rattus norvegicus [15] stood at 20%. For the same compound, the inhibition entry in [16] is “Active”.
`Cc1c(NC(=O)c2nc3c(c(=O)[nH]2)C2CCCN2C(=O)N3c2ccccc2)c(=O)n(-c2ccccc2)n1C` (centres undefined): the results for the Activity in the series with Rattus norvegicus [1] and in the series on Rattus norvegicus [12] were 5% and “Non-toxic”, respectively. In addition, the inhibition in vivo at 29 µmol/kg in the series with Mus musculus [2] came to 63.3%; in the series on Rattus norvegicus [3], 68%; with Rattus norvegicus [8], 78%; in the series with Rattus norvegicus [10] it was 78%; in the series with Rattus norvegicus [14], 83%. In addition, in the series on Rattus norvegicus [4], the inhibition in vivo at 4 mg/kg was found to be 78%. For the same compound, in the series on Rattus norvegicus [5], the UI is 7.16. Besides, the inhibition in vivo at 6 mg/kg in the series with Rattus norvegicus [6] was found to be 77%. The inhibition in vivo at 2 mg/kg in the series on Rattus norvegicus [7] turned out to be 48%. Besides, in the series listed under Homo sapiens, the Ratio came to 1.3. In series [9], this compound returned a logP of 2.09. Besides, the IC50 in the series with Rattus norvegicus [11] amounted to 6 µmol/kg. Also, the writhing inhibition relative to indomethacin (potency %) at 29 µmol/kg in the series on Mus musculus [13] was determined as 95.7%. Besides, the inhibition in vivo at 1 mg/kg with Rattus norvegicus [15] was 30%. Moreover, in series [16], the inhibition entry is “Active”.

Usually inhibition in vivo stands for the change of the read-out against control, counted positive when it falls. Broadly, the logP is a log measure of how a compound divides between an organic and an aqueous phase.

The record behind these values is ChEMBL document CHEMBL2062401, “New pyrimido[5,4-e]pyrrolo[1,2-c]pyrimidines: synthesis, 2D-QSAR, anti-inflammatory, analgesic and ulcerogenicity studies” (Eur J Med Chem, 2012).
